Many of the other results were omitted from the sample, so hits are more common in it than they were.
CHOP UPR activ = apoptotic UPR (CHOP) activation | CHO-CHOP luciferase reporter, luminescence; percent of tunicamycin response over DMSO baseline | activation, % at 10 µM | 330,000 tested, 0.34% active;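 active = at 10 µM dose, activation of 40% or more, normalized to positive control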;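 note: 100% = tunicamycin at 10 µg/mL and 0% = DMSO alone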
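System: CHO-CHOP luciferase reporter cell line; amount: 500 cells/well; buffer or medium: F12 medium containing 10% fetal bovine serum; incubation: 6 h compound exposure at 37 °C after overnight seeding; measured by: luciferase luminescence after 10 min with Steady-Glo reagent; evaluation: % reporter activation, DMSO baseline versus tunicamycin full activation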
Dynein cargo inh = dynein cargo transport inhibition | z-score, hits read low | 220,000 tested, 0.47% active | 3617.4 mouse cells, GR-EGFP nuclear translocation imaging; test concentration mostly 20 µM; stimulated with dexamethasone, 1 µM; hits give low values;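 active = plate z-score of nuclear minus cytoplasmic receptor signal below a set negative limit, without overly bright fluorescence or cell loss, cut at about -3.5 in these data, passing the limit was not always enough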;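 note: z-score of nuclear minus cytoplasmic ring GR-EGFP intensity difference per well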
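Also added – dexamethasone, 1.0 µM final · Buffer or medium – tet-free, stripped-serum medium · Schedule – induction 48 h, compound 1 h, agonist 30 min · Detection – formaldehyde fixation, Hoechst nuclear stain, 10x automated fluorescence imaging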
XBP1 UPR activ = adaptive UPR (XBP1) activation | 330,000 tested, 0.33% active | AID 463104 | activation, % at 20 µM | CHO-XBP1 luciferase reporter, IRE1-XBP1 UPR activation, luminescence; percent of tunicamycin response, DMSO as zero;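 active = versus positive control, 20 µM dose yields 30% or more activation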;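 note: 100% = tunicamycin at 10 µg/mL and 0% = DMSO only wells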
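Signal: luciferase luminescence; Assay system: CHO-XBP1 luciferase reporter cells; Amount: one thousand reporter cells per well; Dosing: 20 µM single concentration, DMSO 1%; Benchmarks: high control tunicamycin 10 µg/mL final, low control DMSO vehicle only; Schedule: 6 h compound exposure at 37 °C, 5% CO2; Evaluation: percent activation relative to tunicamycin reference.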
CHOP inh = CHOP inhibition in unfolded protein response; CHO-K1 CHOP-promoter luciferase, tunicamycin-induced, 15-18 h; inhibition, % at 10 µM; 220,000 tested, 3.8% active; AID 2732;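 active = compounds that reduced the stress-induced luciferase reporter signal by more than about 70% of percent inhibition, limit read from the data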;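 note: 0% = tunicamycin plus vehicle and 100% = wells without tunicamycin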
T cruzi inh = T. cruzi replication inhibition; T. cruzi beta-gal in NIH3T3, luminescence, 90 h; inhibition, % (test concentration not listed); 300,000 tested, 1.4% active; AID 1885;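 active = mean inhibition across valid replicates above about 55%, limit read from the data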;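 note: signal also drops with host cell toxicity which is not excluded here; 0% = plate median of DMSO wells and 100% = zero luminescence signal; higher percent means less beta-gal luminescence so fewer parasites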
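Incubation – ≥90 h infection period, 3 h prior cell attachment · System – NIH/3T3 fibroblasts plus reporter T. cruzi · Doses – compound pinned at 50 nL/well, DMSO · Read-out basis – percent inhibition of parasite-derived β-gal signal · Signal – luminescent β-galactosidase signal after 60 min lysis · Also added – 5000 T. cruzi trypomastigotes/well · Medium – Low-serum DMEM with 2% FBS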
L major viab = reduces viability of Leishmania major promastigotes. AID 1063. inhibition, % at 10 µM. 200,000 tested, 9% active. resazurin fluorescence viability; in the data active = inhibition above about 50%;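 note: promastigotes grown with compound for 44 hours at 28 °C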
An asterisk follows results filed as active; . = no result shown.

SMILES	CHOP UPR activ	Dynein cargo inh	XBP1 UPR activ	CHOP inh	T cruzi inh	L major viab
Cc1ncc([N+](=O)[O-])n1Cc1ccccc1	0.2	1.83	-3.5	-30.4	-7.5	73.4*
O=C(Cc1ccc(S(=O)(=O)N2CCCC2)s1)Nc1nc2c(s1)CCCC2	1.3	-0.991	2.5	-18.9	-8.4	84.6*
COc1cc(N=c2ssnc2Cl)cc(OC)c1OC	4.1	-0.911	-4.0	94.5*	-9.8	-5.5
O=C1CCc2cc(S(=O)(=O)N3CCCCC3)cc3c2N1CC3	-0.4	.	4.3	.	0.8	.
Oc1ccc2ccccc2c1/C=N/n1cnnc1	-1.3	-0.793	-1.6	60.5	-2.3	-12.0
Cc1cccn2c(=O)c3cc(C(=O)NC4CCCCC4)c(=N)n(Cc4ccccc4)c3nc12	7.5	.	-2.8	.	58.2*	.
CC1CCN(CC(O)COC2CC(C)CCC2C(C)C)CC1 (configuration not stated)	0.3	0.0437	-3.5	20.5	20.3	89.9*
CC(=O)NS(=O)(=O)c1ccc(NC(=O)c2ccc(S(=O)(=O)N3CCCC3)cc2)cc1	0.4	.	-0.8	.	.	.
O=C(C(Cl)c1ccccc1)N1CCOCC1 (configuration not stated)	0.8	.	-5.0	.	-13.8	.
Cc1cc(C)c2c(CN3CCCCC3)cc(=O)oc2c1	3.9	.	3.7	.	-12.8	.
Cc1ccccc1CNC1CCCCC1	-0.1	0.0527	-0.9	8.4	-13.0	-8.3
CCN1CCN(S(=O)(=O)c2ccc(OC)c(Br)c2)CC1	-1.9	0.71	-3.5	35.1	-22.0	84.3*
CC1=NN(c2ccc(C)cc2C)C(=O)C1C(c1cccc(O)c1)C1C(=O)N(c2ccc(C)cc2C)N=C1C (configuration not stated)	4.1	-0.0487	-0.7	32.6	-11.8	55.5*
O=C(COC(=O)c1ccccc1Cc1ccccc1)NC1CCS(=O)(=O)C1 (configuration not stated)	2.8	.	-2.4	.	-8.5	.
COc1cccc(C2=NC(C)(C)NC(c3ccccc3O)C2)c1 (configuration not stated)	10.5	-2.36	16.5	27.2	.	96.7*
COc1cc(C(=O)OCCN2CCCCC2)ccc1O	-1.0	-1.51	-5.2	10.7	0.2	-1.1
O=C(Nc1csc([N+](=O)[O-])c1)Nc1ccccc1Cl	5.9	-0.406	1.4	19.7	45.0	.
Cc1ccc2nc(SCc3nc4cc(Cl)ccc4c(=O)[nH]3)[nH]c2c1	-0.2	-0.751	2.3	-4.4	-21.3	-4.1
O=C(O)c1ccc(N/N=C/c2cc(Br)cs2)cc1	-5.3	.	-8.2	.	-11.4	.
Cc1cccn2c(=O)c3cc(C(=O)N(C)C)n(C)c3nc12	0.7	0.0232	-0.8	5.8	1.9	87.4*
O=S(=O)(Nc1ccc(-c2ccc3nncn3n2)cc1)c1cccc(F)c1	0.1	.	-0.5	.	-14.9	.
CCOC(=O)c1nc(C)nc(Sc2n[nH]c(-c3cc(C(F)(F)F)cc(C(F)(F)F)c3)n2)c1C	4.3	1.05	0.2	71.9*	-8.2	.
COc1cc2c3c(c1)C1(C(=O)N3C(C)(C)C=C2C)C(C#N)=C(N)Oc2cc(O)ccc21 (configuration not stated)	-1.8	0.163	1.7	10.4	36.4	67.3*
CC(C)c1cc(C(C)C)c(S(=O)(=O)N2c3ccccc3[C@]3(Br)C[C@H]4C(=O)N[C@@H](Cc5ccccc5)C(=O)N4[C@H]23)c(C(C)C)c1	.	.	.	.	55.3*	.
CN(CCOCCOc1ccc(F)cc1)Cc1ccccc1	0.3	.	-6.2	.	44.7	.
COc1cc(/C=N/n2cnnc2)ccc1OCc1ccccc1	-0.3	-0.419	0.5	-12.1	51.5	80.3*
O=C(NCCCN1CCOCC1)C1Cc2c(ccc3ccccc23)O1 (configuration not stated)	3.0	0.584	-1.0	1.3	1.0	69.3*
